Measured values published in paper PMC8114186 (ChemMedChem, 2020).
Read-outs that look alike come from different tables or passages of the source. Marks after values point to notes of the source that are not given here.

How the values were obtained:
NDM-1 = NDM-1 (Klebsiella pneumoniae, UniProt C7C422); assay: In vitro inhibition of NDM-1-catalyzed turnover of nitrocefin; type: biochemical
Method in brief: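 Purified NDM-1 enzyme, identity and purity confirmed by ESI-MS. Test compound serially diluted in 50 mM HEPES, pH 7.2, and preincubated with 1 nM NDM-1 for 10 min at rt. Nitrocefin (20 µM) then added; absorbance at 492 nm followed over 30 min at rt. Slopes normalized to each compound's maximum slope, plotted against log concentration; IC50 and confidence intervals from curve fit.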

[1] = test system: E. coli MG1655 expressing NDM-1; type: cell-based
[2] = test system: E. coli UTI89 expressing NDM-1; type: cell-based
[3] = E. coli MG1655, 100 μM compound

Sequence of NDM-1 (C7C422 29-270, looked up, species assumed): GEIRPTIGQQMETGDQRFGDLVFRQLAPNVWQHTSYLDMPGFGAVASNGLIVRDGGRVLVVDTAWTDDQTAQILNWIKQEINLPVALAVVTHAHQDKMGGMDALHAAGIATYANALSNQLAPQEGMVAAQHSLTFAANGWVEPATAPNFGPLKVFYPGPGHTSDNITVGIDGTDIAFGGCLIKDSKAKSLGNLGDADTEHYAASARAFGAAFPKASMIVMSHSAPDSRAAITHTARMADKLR

With `O=C(O)c1cccc2oc(-c3ccc4ccccc4c3O)nc12` [Compound 5, 2-(1-hydroxynaphthalen-2-yl)benzoxazole-4-carboxylic acid] the IC50 (NDM-1) was 0.74 µM, the “Decrease of the MIC of meropenem” value [1, 3] was “at least 16 fold” and the “Decrease of the MIC of meropenem” value ([2]; E. coli UTI89, 100 μM compound) was “at least 16 fold”.
Compound `O=C(O)c1cccc2oc(-c3cc4ccccc4cc3O)nc12` [Compound 6, 2-(3-hydroxynaphthalen-2-yl)benzoxazole-4-carboxylic acid] has an IC50 (NDM-1) of 9.8 µM.
With `O=C(O)c1cccc2oc(-c3c(O)ccc4ccccc34)nc12` [Compound 7, 2-(2-hydroxynaphthalen-1-yl)benzoxazole-4-carboxylic acid] the IC50 (NDM-1) was 8.5 µM, the “Restoration of meropenem susceptibility” value [1, 3] was “failed to restore meropenem susceptibility” and the “Meropenem MIC” value ([1]; E. coli MG1655, meropenem + 100 μM compound) was 64 µg/mL. The “Restoration of meropenem susceptibility” value ([2]; E. coli UTI89, 100 μM compound) was “failed to restore meropenem susceptibility” and the “Meropenem MIC” value ([2]; E. coli UTI89, meropenem + 100 μM compound) was 64 µg/mL.
In the case of `O=C(O)c1cccc2oc(-c3ccc4ccc(OCc5ccccc5)cc4c3O)nc12` [Compound 8, 2-(7-benzyloxy-1-hydroxynaphthalen-2-yl)benzoxazole-4-carboxylic acid], the IC50 (NDM-1) is reported as 2.3 µM, the “Decrease of the MIC of meropenem” value [1, 3] is reported as “at least 16 fold” and the “Decrease of the MIC of meropenem” value ([2]; E. coli UTI89, 100 μM compound) is reported as “at least 16 fold”.
In the case of `O=C(O)c1cccc2oc(-c3ccc4cc(OCc5ccccc5)ccc4c3O)nc12` [Compound 9, 2-(6-benzyloxy-1-hydroxynaphthalen-2-yl)benzoxazole-4-carboxylic acid], the “Reduction of the MIC of meropenem” value ([1]; E. coli MG1655, 25 μM compound) is reported as “at least 4 fold”, the “Decrease of the MIC of meropenem” value [1, 3] is reported as “at least 16 fold” and the “Antibacterial activity of compound on its own” value ([1]; E. coli MG1655, 200 μM, no meropenem) is reported as “did not show any antibacterial activity”. The “Meropenem MIC” value ([1]; E. coli MG1655, meropenem + 25 μM compound) was 16 µg/mL, the “Meropenem MIC” value ([1]; E. coli MG1655, meropenem + 50 μM compound) was 1–4^[a] μg/mL and the “Meropenem MIC” value ([1]; E. coli MG1655, meropenem + 200 μM compound) was no more than 0.5 µg/mL. The “Reduction of the MIC of meropenem” value ([2]; E. coli UTI89, 25 μM compound) was “at least 4 fold”, the “Decrease of the MIC of meropenem” value ([2]; E. coli UTI89, 100 μM compound) was “at least 16 fold” and the “Antibacterial activity of compound on its own” value ([2]; E. coli UTI89, 200 μM, no meropenem) was “did not show any antibacterial activity”. For the same compound, the “Meropenem MIC” value ([2]; E. coli UTI89, meropenem + 25 μM compound) was 4–8^[a] μg/mL, the “Meropenem MIC” value ([2]; E. coli UTI89, meropenem + 50 μM compound) was no more than 0.5 µg/mL and the “Meropenem MIC” value ([2]; E. coli UTI89, meropenem + 200 μM compound) was no more than 0.5 µg/mL.
With `O=C(O)c1cccc2oc(-c3ccc4c(OCc5ccccc5)cccc4c3O)nc12` [Compound 10, 2-(5-benzyloxy-1-hydroxynaphthalen-2-yl)benzoxazole-4-carboxylic acid] the IC50 (NDM-1) was greater than 40 µM and the “Inhibitory activity against NDM-1 (in words)” value (NDM-1) was “lack of inhibitory activity”.
In the case of `C[C@@H](O)[C@H]1C(=O)N2C(C(=O)O)=C(S[C@@H]3CN[C@H](C(=O)N(C)C)C3)[C@H](C)[C@H]12` [Meropenem, reference compound], the “Meropenem MIC” value ([1]; E. coli MG1655, meropenem alone) is reported as 64 µg/mL, the “Meropenem MIC” value ([2]; E. coli UTI89, meropenem alone) is reported as greater than 64 µg/mL and the MIC ([2]; Escherichia coli, read-out: Meropenem MIC, E. coli UTI89, meropenem alone) is reported as no less than 64 µg/mL.
